The target of experiment [1] is T1, Hepatocyte nuclear factor 4-alpha (Homo sapiens) (UniProt P41235).
T1 sequence (whole entry): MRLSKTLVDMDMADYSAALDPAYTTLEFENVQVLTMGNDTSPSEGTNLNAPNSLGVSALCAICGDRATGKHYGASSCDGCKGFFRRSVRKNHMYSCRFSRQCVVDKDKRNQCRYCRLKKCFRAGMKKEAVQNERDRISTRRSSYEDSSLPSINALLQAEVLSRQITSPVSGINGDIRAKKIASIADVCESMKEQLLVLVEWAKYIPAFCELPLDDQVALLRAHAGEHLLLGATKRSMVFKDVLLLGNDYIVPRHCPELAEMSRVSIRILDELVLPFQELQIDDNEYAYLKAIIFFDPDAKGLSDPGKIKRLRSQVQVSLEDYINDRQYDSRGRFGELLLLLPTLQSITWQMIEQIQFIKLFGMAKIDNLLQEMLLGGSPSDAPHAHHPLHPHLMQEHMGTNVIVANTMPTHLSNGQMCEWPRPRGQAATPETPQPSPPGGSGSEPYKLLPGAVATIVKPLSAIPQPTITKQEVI
Put plainly: Inhibition of HNF4alpha mRNA expression in human HepG2 cells after 24 hrs by RT-PCR analysis. Format: cell-based. Conditions: in the assay text read “after 48 hrs” for “after 24 hrs”. In short, it runs like this: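 HepG2 cells were grown in DMEM with 5% FBS at 37 °C and transfected with siRNA using a transfection reagent. After 24 h at 37 °C, the medium was changed to DMEM with 10% FBS and cells were incubated a further 24 h. Total RNA was reverse-transcribed for real-time PCR (40 cycles). HNF4α mRNA was normalized to GAPDH by ΔΔCt and expressed relative to nonsense control siRNA, using the mean Ct of duplicate PCRs from independent cells.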

Experiment [2] has as its target T1, Hepatocyte nuclear factor 4-alpha (Homo sapiens). In words: Inhibition of HNF4alpha mRNA expression in human HepG2 cells after 24 hrs by real-time RT-PCR. On the technique in general: In qPCR the cycle at which signal appears reflects the starting amount.

The structures appear in SMILES notation. Calls of active or inactive are those of the source. The rule behind the calls is not given here.

Regarding `Cc1cn([C@H]2C[C@H](OP(=O)(O)OC[C@H]3O[C@@H](n4cc(C)c(=O)[nH]c4=O)C[C@@H]3O)[C@@H](COP(=O)(O)O[C@@H]3[C@H](O)[C@@H](COP(=O)(O)O[C@H]4[C@@H](O)[C@H](n5cnc6c(N)ncnc65)O[C@@H]4COP(=O)(O)O[C@H]4[C@@H](O)[C@H](n5ccc(N)nc5=O)O[C@@H]4COP(=O)(O)O[C@H]4[C@@H](O)[C@H](n5cnc6c(N)ncnc65)O[C@@H]4COP(=O)(O)O[C@@H]4[C@H](O)[C@@H](COP(=O)(O)O[C@@H]5[C@H](O)[C@@H](COP(=O)(O)O[C@H]6[C@@H](O)[C@H](n7ccc(=O)[nH]c7=O)O[C@@H]6COP(=O)(O)O[C@@H]6[C@H](O)[C@@H](COP(=O)(O)O[C@@H]7[C@H](O)[C@@H](COP(=O)(O)O[C@H]8[C@@H](O)[C@H](n9ccc(=O)[nH]c9=O)O[C@@H]8COP(=O)(O)O[C@@H]8[C@H](O)[C@@H](COP(=O)(O)O[C@H]9[C@@H](O)[C@H](n%10ccc(N)nc%10=O)O[C@@H]9COP(=O)(O)O[C@@H]9[C@H](O)[C@@H](COP(=O)(O)O[C@H]%10[C@@H](O)[C@H](n%11ccc(=O)[nH]c%11=O)O[C@@H]%10COP(=O)(O)O[C@@H]%10[C@H](O)[C@@H](COP(=O)(O)O[C@H]%11[C@@H](O)[C@H](n%12cnc%13c(N)ncnc%13%12)O[C@@H]%11COP(=O)(O)O[C@H]%11[C@@H](O)[C@H](n%12ccc(N)nc%12=O)O[C@@H]%11COP(=O)(O)O[C@@H]%11[C@H](O)[C@@H](COP(=O)(O)O[C@H]%12[C@@H](O)[C@H](n%13cnc%14c(=O)[nH]c(N)nc%14%13)O[C@@H]%12COP(=O)(O)O)O[C@H]%11n%11cnc%12c(=O)[nH]c(N)nc%12%11)O[C@H]%10n%10cnc%11c(=O)[nH]c(N)nc%11%10)O[C@H]9n9cnc%10c(=O)[nH]c(N)nc%109)O[C@H]8n8cnc9c(=O)[nH]c(N)nc98)O[C@H]7n7cnc8c(=O)[nH]c(N)nc87)O[C@H]6n6cnc7c(=O)[nH]c(N)nc76)O[C@H]5n5cnc6c(=O)[nH]c(N)nc65)O[C@H]4n4cnc5c(=O)[nH]c(N)nc54)O[C@H]3n3cnc4c(N)ncnc43)O2)c(=O)[nH]c1=O`, the result in experiment [1] and in experiment [2] was Active.

As to `Cc1cn([C@H]2C[C@H](OP(=O)(O)OC[C@H]3O[C@@H](n4cc(C)c(=O)[nH]c4=O)C[C@@H]3O)[C@@H](COP(=O)(O)O[C@H]3[C@@H](O)[C@H](n4ccc(N)nc4=O)O[C@@H]3COP(=O)(O)O[C@H]3[C@@H](O)[C@H](n4ccc(N)nc4=O)O[C@@H]3COP(=O)(O)O[C@@H]3[C@H](O)[C@@H](COP(=O)(O)O[C@H]4[C@@H](O)[C@H](n5ccc(=O)[nH]c5=O)O[C@@H]4COP(=O)(O)O[C@H]4[C@@H](O)[C@H](n5ccc(N)nc5=O)O[C@@H]4COP(=O)(O)O[C@H]4[C@@H](O)[C@H](n5cnc6c(N)ncnc65)O[C@@H]4COP(=O)(O)O[C@H]4[C@@H](O)[C@H](n5ccc(N)nc5=O)O[C@@H]4COP(=O)(O)O[C@@H]4[C@H](O)[C@@H](COP(=O)(O)O[C@H]5[C@@H](O)[C@H](n6ccc(N)nc6=O)O[C@@H]5COP(=O)(O)O[C@H]5[C@@H](O)[C@H](n6cnc7c(N)ncnc76)O[C@@H]5COP(=O)(O)O[C@H]5[C@@H](O)[C@H](n6ccc(N)nc6=O)O[C@@H]5COP(=O)(O)O[C@H]5[C@@H](O)[C@H](n6ccc(N)nc6=O)O[C@@H]5COP(=O)(O)O[C@H]5[C@@H](O)[C@H](n6cnc7c(N)ncnc76)O[C@@H]5COP(=O)(O)O[C@H]5[C@@H](O)[C@H](n6ccc(N)nc6=O)O[C@@H]5COP(=O)(O)O[C@H]5[C@@H](O)[C@H](n6ccc(N)nc6=O)O[C@@H]5COP(=O)(O)O[C@H]5[C@@H](O)[C@H](n6ccc(=O)[nH]c6=O)O[C@@H]5COP(=O)(O)O[C@@H]5[C@H](O)[C@@H](COP(=O)(O)O[C@H]6[C@@H](O)[C@H](n7ccc(=O)[nH]c7=O)O[C@@H]6COP(=O)(O)O[C@H]6[C@@H](O)[C@H](n7ccc(=O)[nH]c7=O)O[C@@H]6COP(=O)(O)O)O[C@H]5n5cnc6c(=O)[nH]c(N)nc65)O[C@H]4n4cnc5c(=O)[nH]c(N)nc54)O[C@H]3n3cnc4c(=O)[nH]c(N)nc43)O2)c(=O)[nH]c1=O`, the result in experiment [1] and in experiment [2] was Active.

Consider `Cc1cn([C@H]2C[C@H](OP(=O)(O)OC[C@H]3O[C@@H](n4cc(CC(=O)NCCN(CCN)CCN)c(=O)[nH]c4=O)C[C@@H]3O)[C@@H](COP(=O)(O)O[C@H]3[C@@H](O)[C@H](n4ccc(N)nc4=O)O[C@@H]3COP(=O)(O)O[C@H]3[C@@H](O)[C@H](n4ccc(N)nc4=O)O[C@@H]3COP(=O)(O)O[C@@H]3[C@H](O)[C@@H](COP(=O)(O)O[C@H]4[C@@H](O)[C@H](n5ccc(=O)[nH]c5=O)O[C@@H]4COP(=O)(O)O[C@H]4[C@@H](O)[C@H](n5ccc(N)nc5=O)O[C@@H]4COP(=O)(O)O[C@H]4[C@@H](O)[C@H](n5cnc6c(N)ncnc65)O[C@@H]4COP(=O)(O)O[C@H]4[C@@H](O)[C@H](n5ccc(N)nc5=O)O[C@@H]4COP(=O)(O)O[C@@H]4[C@H](O)[C@@H](COP(=O)(O)O[C@H]5[C@@H](O)[C@H](n6ccc(N)nc6=O)O[C@@H]5COP(=O)(O)O[C@H]5[C@@H](O)[C@H](n6cnc7c(N)ncnc76)O[C@@H]5COP(=O)(O)O[C@H]5[C@@H](O)[C@H](n6ccc(N)nc6=O)O[C@@H]5COP(=O)(O)O[C@H]5[C@@H](O)[C@H](n6ccc(N)nc6=O)O[C@@H]5COP(=O)(O)O[C@H]5[C@@H](O)[C@H](n6cnc7c(N)ncnc76)O[C@@H]5COP(=O)(O)O[C@H]5[C@@H](O)[C@H](n6ccc(N)nc6=O)O[C@@H]5COP(=O)(O)O[C@H]5[C@@H](O)[C@H](n6ccc(N)nc6=O)O[C@@H]5COP(=O)(O)O[C@H]5[C@@H](O)[C@H](n6ccc(=O)[nH]c6=O)O[C@@H]5COP(=O)(O)O[C@@H]5[C@H](O)[C@@H](COP(=O)(O)O[C@H]6[C@@H](O)[C@H](n7ccc(=O)[nH]c7=O)O[C@@H]6COP(=O)(O)O[C@H]6[C@@H](O)[C@H](n7ccc(=O)[nH]c7=O)O[C@@H]6COP(=O)(O)O)O[C@H]5n5cnc6c(=O)[nH]c(N)nc65)O[C@H]4n4cnc5c(=O)[nH]c(N)nc54)O[C@H]3n3cnc4c(=O)[nH]c(N)nc43)O2)c(=O)[nH]c1=O`, for which the outcome in experiment [1] and in experiment [2] was Active.

Regarding `NCCN(CCN)CCNC(=O)Cc1cn([C@H]2C[C@H](OP(=O)(O)OC[C@H]3O[C@@H](n4cc(CC(=O)NCCN(CCN)CCN)c(=O)[nH]c4=O)C[C@@H]3O)[C@@H](COP(=O)(O)O[C@H]3[C@@H](O)[C@H](n4ccc(N)nc4=O)O[C@@H]3COP(=O)(O)O[C@H]3[C@@H](O)[C@H](n4ccc(N)nc4=O)O[C@@H]3COP(=O)(O)O[C@@H]3[C@H](O)[C@@H](COP(=O)(O)O[C@H]4[C@@H](O)[C@H](n5ccc(=O)[nH]c5=O)O[C@@H]4COP(=O)(O)O[C@H]4[C@@H](O)[C@H](n5ccc(N)nc5=O)O[C@@H]4COP(=O)(O)O[C@H]4[C@@H](O)[C@H](n5cnc6c(N)ncnc65)O[C@@H]4COP(=O)(O)O[C@H]4[C@@H](O)[C@H](n5ccc(N)nc5=O)O[C@@H]4COP(=O)(O)O[C@@H]4[C@H](O)[C@@H](COP(=O)(O)O[C@H]5[C@@H](O)[C@H](n6ccc(N)nc6=O)O[C@@H]5COP(=O)(O)O[C@H]5[C@@H](O)[C@H](n6cnc7c(N)ncnc76)O[C@@H]5COP(=O)(O)O[C@H]5[C@@H](O)[C@H](n6ccc(N)nc6=O)O[C@@H]5COP(=O)(O)O[C@H]5[C@@H](O)[C@H](n6ccc(N)nc6=O)O[C@@H]5COP(=O)(O)O[C@H]5[C@@H](O)[C@H](n6cnc7c(N)ncnc76)O[C@@H]5COP(=O)(O)O[C@H]5[C@@H](O)[C@H](n6ccc(N)nc6=O)O[C@@H]5COP(=O)(O)O[C@H]5[C@@H](O)[C@H](n6ccc(N)nc6=O)O[C@@H]5COP(=O)(O)O[C@H]5[C@@H](O)[C@H](n6ccc(=O)[nH]c6=O)O[C@@H]5COP(=O)(O)O[C@@H]5[C@H](O)[C@@H](COP(=O)(O)O[C@H]6[C@@H](O)[C@H](n7ccc(=O)[nH]c7=O)O[C@@H]6COP(=O)(O)O[C@H]6[C@@H](O)[C@H](n7ccc(=O)[nH]c7=O)O[C@@H]6COP(=O)(O)O)O[C@H]5n5cnc6c(=O)[nH]c(N)nc65)O[C@H]4n4cnc5c(=O)[nH]c(N)nc54)O[C@H]3n3cnc4c(=O)[nH]c(N)nc43)O2)c(=O)[nH]c1=O`, the outcome in experiment [1] and in experiment [2] was Active.
